Measurements published in ChEMBL document CHEMBL3124881, “New perspectives on the synthesis and antichagasic activity of 3-alkoxy-1-alkyl-5-nitroindazoles” (Eur J Med Chem, 2014).
The source made the active and inactive calls. No cut-off for these calls is given here.

Columns and labels:
[1] = Selectivity index, ratio of IC50 for African green monkey Vero cells to IC50 for Trypanosoma cruzi (IRHOD/CO/2008/SN3) trypomastigotes; assay type: toxicity, cell-based; settings: read-out: Ratio IC50
Method in brief: (§1)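 SI calculated as IC50 on Vero cells divided by IC50 on the corresponding parasite form (epimastigote, amastigote or trypomastigote).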

[2] = test system: Trypanosoma cruzi; assay: Antitrypanosomal activity against Trypanosoma cruzi (IRHOD/CO/2008/SN3) amastigotes infected in African green monkey Vero cells after 72 hrs by Giemsa staining-based microscopic analysis; assay type: functional, organism-based
Method in brief: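 SN3 strain. Vero cells in RPMI with 10% inactivated FBS at 37 °C, 5% CO2, seeded at 1 × 10⁴ cells/well on coverslips and grown 2 days. Infected with metacyclic forms at 10:1 for 24 h, then washed. Drugs at 100, 50, 25, 10 and 1 for 72 h. Methanol fixation, Giemsa stain, amastigotes counted over 200 host cells. IC50 by linear regression; mean of four experiments.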

[3] = test system: Trypanosoma cruzi; assay: Antitrypanosomal activity against Trypanosoma cruzi (IRHOD/CO/2008/SN3) epimastigotes after 72 hrs by Neubauer chamber counting analysis; assay type: functional, organism-based
Method in brief: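 SN3 epimastigotes grown in MTL medium with 10% inactivated FBS at 28 °C. Compounds dissolved in DMSO (0.01% final) and added at 100, 50, 25, 10 and 1. Parasites counted at 72 h in a Neubauer haemocytometer. IC50 from linear regression of Kc values; averages of four experiments.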

[4] = test system: Vero; assay: Cytotoxicity against African green monkey Vero cells assessed as cell viability after 72 hrs by propidium iodide staining-based flow cytometric analysis; settings: Chlorocebus sabaeus
Method in brief: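 Vero cells in RPMI with 10% inactivated FBS at 37 °C, 5% CO2, treated 72 h across 1–100. Stained with propidium iodide, then fluorescein diacetate (100 ng/mL), each 10 min at 28 °C in the dark. Cells spun at 400 g, washed in PBS, analysed by flow cytometry. % viability versus control; IC50 by linear regression.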

[5] = Selectivity index, ratio of IC50 for African green monkey Vero cells to IC50 for Trypanosoma cruzi (IRHOD/CO/2008/SN3) epimastigotes; assay type: toxicity, cell-based; settings: read-out: Ratio IC50; method in brief: as §1
[6] = Selectivity index, ratio of IC50 for African green monkey Vero cells to IC50 for Trypanosoma cruzi (IRHOD/CO/2008/SN3) amastigotes; assay type: toxicity, cell-based; settings: read-out: Ratio IC50; method in brief: as §1
[7] = test system: Trypanosoma cruzi; assay: Antitrypanosomal activity against Trypanosoma cruzi (IRHOD/CO/2008/SN3) trypomastigotes infected in Balb/c albino mouse after 24 hrs by Neubauer chamber counting analysis; assay type: functional, organism-based
Method in brief: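 Blood taken at the day-7 parasitemia peak from BALB/c mice infected with SN3. Diluted with uninfected murine blood to 4 × 10⁶ trypomastigotes/mL, then 1:2 in RPMI 1640 (2 × 10⁶/mL). Drugs (DMSO stocks) at 100, 50, 25, 10 and 1; incubated 24 h at 4–8 °C. Neubauer chamber counts; IC50 by linear regression; three repeats.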

[8] = test system: Trypanosoma cruzi; assay: Antitrypanosomal activity against Trypanosoma cruzi (IRHOD/CO/2008/SN3) infected in African green monkey Vero cells assessed as reduction in infection rate at IC25 treated for 12 hrs followed by compound-washout measured after 10 days by microscopic analysis relative to control; assay type: functional
Method in brief: (§2)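 Vero cells grown 2 days, then infected with metacyclic forms at 10:1. Drugs at IC25 added immediately after infection for 12 h at 37 °C, 5% CO2, then removed by washing. Cultures grown 10 days with medium renewed every 48 h. Methanol-fixed, Giemsa-stained preparations: % infected cells and amastigotes per infected cell over 200 host cells; trypomastigotes counted in the medium. Means of three experiments.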

[9] = test system: Trypanosoma cruzi; assay: Antitrypanosomal activity against Trypanosoma cruzi (IRHOD/CO/2008/SN3) infected in BALB/c mouse assessed as reduction in parasite specific antibodies level at 1 mg/kg/day, ip treated from day 5 to day 10 post-infection measured from day 30 to day 120 post-infection by ELISA; assay type: functional, organism-based
Method in brief: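 Female BALB/c mice (6–8 weeks, 20–25 g, groups of three) infected ip with 1 × 10⁵ metacyclic forms. Dosed 1 mg/kg/day ip on days 5–10 post-infection; infected untreated controls included. ELISA on blood diluted 1:50 in PBS, using excreted Fe-SOD antigen from epimastigotes, at days 30 and 120. Read-out is ΔA490 (day 120 minus day 30).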

[10] = test system: Trypanosoma cruzi; assay: Antitrypanosomal activity against Trypanosoma cruzi (IRHOD/CO/2008/SN3) infected in BALB/c mouse assessed as reduction in parasitemia at 1 mg/kg/day, ip treated from day 5 to day 10 post-infection measured on day 14 post-infection; assay type: functional, organism-based
Method in brief: (§3)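 Female BALB/c mice (groups of three) infected ip with 1 × 10⁵ metacyclic forms. Given 1 mg/kg/day ip for five days (days 5–10 post-infection); infected untreated controls included. Mandibular-vein blood (5 µL) diluted 1:15 in citrate/lysis buffer, with trypomastigotes/mL counted every 3–4 days. Mean values reported.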

[11] = test system: Trypanosoma cruzi; assay: Antitrypanosomal activity against Trypanosoma cruzi (IRHOD/CO/2008/SN3) epimastigotes assessed as change in L-lactate level at IC25 after 96 hrs by [1H]-NMR spectroscopic analysis relative to control; assay type: functional
Method in brief: (§4)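 Epimastigote cultures started at 5 × 10⁵ cells/mL and given IC25 concentrations, with untreated control cultures. After 96 h at 28 °C, cells spun at 400 g for 10 min. Excreted metabolites in the supernatant identified by ¹H NMR chemical shifts.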

[12] = test system: Trypanosoma cruzi; assay: Antitrypanosomal activity against Trypanosoma cruzi (IRHOD/CO/2008/SN3) epimastigotes assessed as change in acetate level at IC25 after 96 hrs by [1H]-NMR spectroscopic analysis; assay type: functional, organism-based; method in brief: as §4
[13] = test system: Trypanosoma cruzi; assay: Antitrypanosomal activity against Trypanosoma cruzi (IRHOD/CO/2008/SN3) infected in African green monkey Vero cells assessed as reduction in number of amastigotes at IC25 treated for 12 hrs followed by compound-washout measured after 10 days by microscopic analysis relative to control; assay type: functional; method in brief: as §2
[14] = test system: Trypanosoma cruzi; assay: Antitrypanosomal activity against Trypanosoma cruzi (IRHOD/CO/2008/SN3) epimastigotes assessed as change in ethanol level at IC25 after 96 hrs by [1H]-NMR spectroscopic analysis relative to control; assay type: functional; method in brief: as §4
[15] = test system: Trypanosoma cruzi; assay: Antitrypanosomal activity against Trypanosoma cruzi (IRHOD/CO/2008/SN3) epimastigotes assessed as parasite death at IC25 after 96 hrs by transmission electron microscopic analysis; assay type: functional, organism-based
[16] = test system: Trypanosoma cruzi; assay: Antitrypanosomal activity against Trypanosoma cruzi (IRHOD/CO/2008/SN3) epimastigotes assessed as change in L-alanine level at IC25 after 96 hrs by [1H]-NMR spectroscopic analysis relative to control; assay type: functional; method in brief: as §4
[17] = test system: Trypanosoma cruzi; assay: Antitrypanosomal activity against Trypanosoma cruzi (IRHOD/CO/2008/SN3) infected in African green monkey Vero cells assessed as reduction in number of trypomastigotes at IC25 treated for 12 hrs followed by compound-washout measured after 10 days by microscopic analysis relative to control; assay type: functional; method in brief: as §2
[18] = test system: Mus musculus; assay: Toxicity in BALB/c mouse assessed as mortality at 1 mg/kg/day, ip; assay type: organism-based; design: route intraperitoneal; settings: in vivo
Method in brief: (§5)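 Female BALB/c mice (6-8 weeks, 20-25 g), groups of three, infected ip with 1 × 10⁵ T. cruzi SN3 metacyclic forms. Dosing ip at 1 mg/kg/day for five consecutive days (days 5-10 post-infection). Controls were uninfected, infected-untreated and uninfected-treated groups. Mice followed to day 120 post-infection, with deaths recorded.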

[19] = test system: Trypanosoma cruzi; assay: Antitrypanosomal activity against Trypanosoma cruzi (IRHOD/CO/2008/SN3) epimastigotes assessed as damaged glycosomes at IC25 after 96 hrs by transmission electron microscopic analysis; assay type: functional, organism-based
[20] = test system: Trypanosoma cruzi; assay: Antitrypanosomal activity against Trypanosoma cruzi (IRHOD/CO/2008/SN3) epimastigotes assessed as damaged mitochondria at IC25 after 96 hrs by transmission electron microscopic analysis; assay type: functional, organism-based
[21] = test system: Trypanosoma cruzi; assay: Antitrypanosomal activity against Trypanosoma cruzi (IRHOD/CO/2008/SN3) epimastigotes assessed as presence of little electron-dense cytoplasm at IC25 after 96 hrs by transmission electron microscopic analysis; assay type: functional, organism-based
[22] = test system: Trypanosoma cruzi; assay: Antitrypanosomal activity against Trypanosoma cruzi (IRHOD/CO/2008/SN3) infected in BALB/c mouse assessed as reduction in parasitemia at 1 mg/kg/day, ip treated from day 5 to day 10 post-infection measured on day 30 post-infection relative to control; assay type: functional; design: scale not given: the % may be the effect or the level left; settings: route intraperitoneal; method in brief: as §3
[23] = test system: Trypanosoma cruzi; assay: Antitrypanosomal activity against Trypanosoma cruzi (IRHOD/CO/2008/SN3) epimastigotes assessed as large vacuolization with lipidic type vacuoles occupying cytoplasm at IC25 after 96 hrs by transmission electron microscopic analysis; assay type: functional, organism-based
[24] = test system: Trypanosoma cruzi; assay: Antitrypanosomal activity against Trypanosoma cruzi (IRHOD/CO/2008/SN3) epimastigotes assessed as change in succinate level at IC25 after 96 hrs by [1H]-NMR spectroscopic analysis relative to control; assay type: functional; method in brief: as §4
[25] = test system: Trypanosoma cruzi; assay: Antitrypanosomal activity against Trypanosoma cruzi (IRHOD/CO/2008/SN3) epimastigotes assessed as plasma membrane with scalloped appearance with undulations and discontinuities at IC25 after 96 hrs by transmission electron microscopic analysis; assay type: functional, organism-based
[26] = test system: Trypanosoma cruzi; assay: Antitrypanosomal activity against Trypanosoma cruzi (IRHOD/CO/2008/SN3) epimastigotes assessed as disruption of cytoskeleton with disorganization of microtubule structure at IC25 after 96 hrs by transmission electron microscopic analysis; assay type: functional, organism-based
[27] = Toxicity in BALB/c mouse assessed as survival at 1 mg/kg/day, ip relative to control; assay type: organism-based; design: route intraperitoneal; settings: in vivo; method in brief: as §5

IC50 [2] | IC50 [3] | IC50 [7] | Structure (SMILES) | selectivity ratio [1] | IC50 [4] | selectivity ratio [5] | selectivity ratio [6] | inhibition (INH) [8] | Activity [9] | Activity [10] | inhibition (INH) [13] | inhibition (INH) [17] | Activity [22] | further results
25.7 µM | 31.2 µM | 26.4 µM | COc1nn(CCOCCNCCOCCn2nc(OC)c3cc([N+](=O)[O-])ccc32)c2ccc([N+](=O)[O-])cc12 | 0.6 | 16.9 µM | 0.5 | 0.6 | – | – | – | – | – | – | –
16.5 µM | 26.6 µM | 16.5 µM | CN(CCOCCn1nc(OCc2ccccc2)c2cc([N+](=O)[O-])ccc21)CCOCCn1nc(OCc2ccccc2)c2cc([N+](=O)[O-])ccc21 | 7.8 | 128 µM | 4.8 | 7.8 | – | – | – | – | – | – | –
– | – | – | O=C(Cn1ccnc1[N+](=O)[O-])NCc1ccccc1 [BENZNIDAZOLE] | – | – | – | – | 19% | Active | Active | 37% | 41% | 23% | Activity [25]: Active; Activity [26]: Active; survival [27]: 80%
27.9 µM | 24.6 µM | 20.4 µM | COc1nn(CCOCCN(C)CCOCCn2nc(OC)c3cc([N+](=O)[O-])ccc32)c2ccc([N+](=O)[O-])cc12 | 6.3 | 130 µM | 4.1 | 4.6 | – | – | – | – | – | – | –
32.6 µM | 24.7 µM | 24.8 µM | COc1nn(C)c2ccc([N+](=O)[O-])cc12 | 7.4 | 183 µM | 7.4 | 5.6 | – | – | – | – | – | – | –
23.4 µM | 26.7 µM | 20.5 µM | CNCCOCCn1nc(OC)c2cc([N+](=O)[O-])ccc21 | 4.3 | 87.6 µM | 3.3 | 3.7 | – | – | – | – | – | – | –
26.5 µM | 27.3 µM | 20.7 µM | COc1nn(CCOCCN)c2ccc([N+](=O)[O-])cc12 | 4.2 | 87.2 µM | 3.2 | 3.3 | – | – | – | – | – | – | –

Structure (SMILES) | IC50 [2] | IC50 [3] | IC50 [7] | selectivity ratio [1] | IC50 [4] | selectivity ratio [5] | selectivity ratio [6] | inhibition (INH) [8] | Activity [9] | Activity [10] | inhibition (INH) [13] | inhibition (INH) [17] | Activity [22] | further results
CNCCOCCn1nc(OCc2ccccc2)c2cc([N+](=O)[O-])ccc21 | 16.6 µM | 19.1 µM | 14.5 µM | 14.7 | 214 µM | 11.2 | 12.9 | 78% | Active | Active | 63% | 75% | 39% | Activity [11]: 17%; Activity [12]: inactive; Activity [14]: inactive; Activity [15]: Active; Activity [16]: inactive; Activity [18]: Non-toxic; Activity [19]: Active; Activity [20]: Active; Activity [21]: Active; Activity [23]: Active; Activity [24]: 13%
Cn1nc(OCc2ccccc2)c2cc([N+](=O)[O-])ccc21 | 14.1 µM | 17.6 µM | 12 µM | 16.1 | 194 µM | 11 | 13.7 | 82% | Active | Active | 76% | 80% | 33% | Activity [11]: 23%; Activity [12]: inactive; Activity [14]: 11%; Activity [15]: Active; Activity [16]: 19%; Activity [18]: Non-toxic; Activity [19]: Active; Activity [20]: Active; Activity [21]: Active; Activity [23]: Active; Activity [24]: 35%
